What is called IC50 is the concentration at which inhibition is half-maximal. The term inhibition denotes the drop in the measured response relative to a control, in per cent.

Calls of active or inactive are those of the source. No cut-off for these calls is given here.

Among the data in ChEMBL document CHEMBL3612019, “Revisiting 1,3,4-Oxadiazol-2-ones: Utilization in the Development of ABHD6 Inhibitors” (Bioorg Med Chem, 2015) are IC50 and inhibition values, retold here.

The target in test [1] is T1, Monoacylglycerol lipase ABHD6 (Homo sapiens, UniProt Q9BV23).
T1 sequence (Q9BV23 whole entry): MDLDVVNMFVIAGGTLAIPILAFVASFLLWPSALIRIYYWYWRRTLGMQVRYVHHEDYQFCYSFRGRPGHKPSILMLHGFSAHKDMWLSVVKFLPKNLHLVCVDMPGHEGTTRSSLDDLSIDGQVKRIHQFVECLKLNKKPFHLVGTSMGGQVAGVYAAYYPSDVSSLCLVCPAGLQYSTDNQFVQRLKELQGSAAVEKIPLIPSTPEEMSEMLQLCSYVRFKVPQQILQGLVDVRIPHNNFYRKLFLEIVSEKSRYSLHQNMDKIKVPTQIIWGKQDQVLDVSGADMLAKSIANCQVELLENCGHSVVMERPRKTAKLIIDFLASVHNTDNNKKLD
Briefly: Inhibition of human ABHD6 expressed in HEK293 cells assessed as reduction in glycerol production from 1-AG hydrolysis pre-incubated for 30 mins before 1-AG substrate addition and measured 90 mins post substrate addition by fluorescence method. In kind it is cell-based. The method, boiled down:
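hABHD6-HEK293 lysates pretreated 30 min with DMSO or inhibitor, then given 1-AG (12.5 µM final). Glycerol release was followed kinetically by fluorescence (emission 590 nm). Blanks without lysate were subtracted. IC50 was taken at the 90 min time point by nonlinear fitting of dose–response curves.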

In test [2] the target is T2, Monoglyceride lipase (Mus musculus) (UniProt O35678).
T2 sequence (whole entry): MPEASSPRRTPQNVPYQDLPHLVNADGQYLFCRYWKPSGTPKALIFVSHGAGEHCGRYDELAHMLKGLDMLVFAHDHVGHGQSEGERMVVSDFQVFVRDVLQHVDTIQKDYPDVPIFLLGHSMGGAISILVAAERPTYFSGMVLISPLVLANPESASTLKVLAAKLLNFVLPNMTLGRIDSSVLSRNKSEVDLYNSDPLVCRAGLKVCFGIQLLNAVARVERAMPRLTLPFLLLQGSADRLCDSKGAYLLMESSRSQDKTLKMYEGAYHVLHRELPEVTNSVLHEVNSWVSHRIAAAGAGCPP
The experiment in a line: Inhibition of MAGL in mouse whole brain membranes at 10 uM incubated for 1 hr by TAMRA-FP probe based competitive activity-based protein profiling assay. In kind it is cell membranes. The following applies: Membrane. The method, boiled down:
(§1)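 Competitive ABPP on mouse brain membranes (100 µg) treated 1 h with DMSO or inhibitor. TAMRA-FP labelling then ran 1 h at RT (final probe 2 µM). Reaction was quenched with gel loading buffer and proteins resolved by 10% SDS–PAGE for fluorescent band read-out. WWL70 located the ABHD6 band. Gels are representative of two experiments.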

Test [3] has as its target T3, Lysophosphatidylserine lipase ABHD12 (Homo sapiens) (UniProt Q8N2K0).
T3 sequence (whole entry): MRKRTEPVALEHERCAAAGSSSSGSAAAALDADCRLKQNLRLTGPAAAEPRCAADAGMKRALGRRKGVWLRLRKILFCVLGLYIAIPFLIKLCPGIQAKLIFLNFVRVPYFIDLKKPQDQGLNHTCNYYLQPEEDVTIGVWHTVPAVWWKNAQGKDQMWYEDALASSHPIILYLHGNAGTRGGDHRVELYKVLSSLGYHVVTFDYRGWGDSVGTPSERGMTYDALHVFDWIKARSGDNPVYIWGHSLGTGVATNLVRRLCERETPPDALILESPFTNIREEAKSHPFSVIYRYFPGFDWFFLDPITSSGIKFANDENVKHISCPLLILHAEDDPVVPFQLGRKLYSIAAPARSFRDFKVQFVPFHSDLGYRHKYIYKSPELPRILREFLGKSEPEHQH
The experiment in a line: Inhibition of human ABHD12 expressed in HEK293 cells assessed as remaining enzyme activity at 1 uM pre-incubated for 10 mins before 2-AG substrate addition by HPLC method. In kind it is cell-based.

For test [4], the target named is T4, Fatty-acid amide hydrolase 1 (Homo sapiens) (UniProt O00519).
T4 sequence (whole entry): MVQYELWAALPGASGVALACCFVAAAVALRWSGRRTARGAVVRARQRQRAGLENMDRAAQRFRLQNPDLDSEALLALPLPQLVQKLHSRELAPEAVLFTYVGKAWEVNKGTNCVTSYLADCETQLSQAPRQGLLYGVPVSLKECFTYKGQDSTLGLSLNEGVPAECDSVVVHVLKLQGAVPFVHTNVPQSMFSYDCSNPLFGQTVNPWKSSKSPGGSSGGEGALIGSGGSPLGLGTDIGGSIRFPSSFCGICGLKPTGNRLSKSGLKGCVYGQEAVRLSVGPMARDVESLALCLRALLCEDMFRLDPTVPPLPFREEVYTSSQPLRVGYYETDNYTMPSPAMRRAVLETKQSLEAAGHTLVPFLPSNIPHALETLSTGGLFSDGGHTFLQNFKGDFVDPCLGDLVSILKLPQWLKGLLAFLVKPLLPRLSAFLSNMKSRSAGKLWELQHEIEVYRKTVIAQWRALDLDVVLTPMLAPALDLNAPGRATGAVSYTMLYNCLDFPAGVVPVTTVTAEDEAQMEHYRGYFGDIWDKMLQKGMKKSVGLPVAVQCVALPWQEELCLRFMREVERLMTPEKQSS
Briefly: Inhibition of human FAAH expressed in COS7 cell membranes at 10 uM pre-incubated for 10 mins before [3H]-AEA substrate addition by liquid scintillation counting. The following applies: COS-7.

Test [5] deals with T5, Fatty-acid amide hydrolase 1 (Mus musculus) (UniProt O08914).
T5 sequence (whole entry): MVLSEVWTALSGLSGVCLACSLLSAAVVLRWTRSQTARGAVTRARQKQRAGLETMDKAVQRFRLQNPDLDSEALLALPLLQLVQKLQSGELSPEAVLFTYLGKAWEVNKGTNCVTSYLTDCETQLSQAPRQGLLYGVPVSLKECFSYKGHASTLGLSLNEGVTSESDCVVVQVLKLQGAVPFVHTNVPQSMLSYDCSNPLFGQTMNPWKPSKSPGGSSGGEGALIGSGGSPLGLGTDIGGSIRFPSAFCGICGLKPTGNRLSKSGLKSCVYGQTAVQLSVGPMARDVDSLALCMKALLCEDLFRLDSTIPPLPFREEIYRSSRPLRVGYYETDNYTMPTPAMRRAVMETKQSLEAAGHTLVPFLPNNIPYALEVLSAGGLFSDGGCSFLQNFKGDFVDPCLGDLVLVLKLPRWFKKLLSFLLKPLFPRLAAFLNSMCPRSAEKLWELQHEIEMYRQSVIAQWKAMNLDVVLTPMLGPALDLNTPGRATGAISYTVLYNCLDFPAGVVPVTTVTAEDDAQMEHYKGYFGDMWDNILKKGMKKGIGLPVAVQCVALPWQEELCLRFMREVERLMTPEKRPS
Briefly: Inhibition of FAAH in mouse whole brain membranes at 10 uM incubated for 1 hr by TAMRA-FP probe based competitive activity-based protein profiling assay. In kind it is cell membranes. As to conditions: Membrane. The method, boiled down: as §1

With `COc1nn(Cc2cccc(N)c2)c(=O)o1`, the IC50 in test [1] stood at 216 nM. The inhibition entry in test [2], in test [3] and in test [5] was “inactive” throughout. Besides, the inhibition in test [4] amounted to 18%.

Take `Nc1cccc(Cn2nc(Oc3ccccc3)oc2=O)c1`: the IC50 in test [1] is 73 nM. Moreover, the inhibition entry in test [2] and in test [5] was “Active” each time. For the same compound, the inhibition result in test [3] is “inactive”. The same compound displayed an inhibition in test [4] of 25%.
